The species named for test [1] is Rattus norvegicus. Description: Concentration required for inhibition of adipocyte lipolysis in rat adipocyte assay was determined. The format is functional. Put shortly:
(§1)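 Abdominal fat pads from male rats (200–250 g) were collagenase-digested for 1 h at 37 °C in Krebs-bicarbonate buffer gassed with 95:5 O2/CO2, then washed twice. Cells were stimulated with epinephrine (3 µM) plus methylisobutylxanthine (10 µM). Compound was added from DMSO or water stock and incubated 1 h at 37 °C. The run was stopped on ice, and glycerol in the aqueous phase was measured by glycerol dehydrogenase (NAD→NADH).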

The nature of test [2]: (§2) Concentration required for inhibition of free fatty acid liberation in Canine myocardial lipase assay. Type of test: tissue-based, Canis lupus familiaris, Myocardium.
For test [3], the species on record is Canis lupus familiaris. Kind of test: Percentage inhibition of free fatty acid liberation at 100 uM determined in canine myocardial lipase assay. Type of test: functional. Put shortly:
(§3)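 Lipases were extracted from washed canine heart membranes with buffer, heparin and a little Triton X-100. The reaction ran in an oil-water emulsion of triolein with [3H]triolein tracer, 50 mM Tris pH 6.8 and 0.5% BSA. Compound was at 100 µM (3.0% DMSO final), tested in duplicate. Released [3H]oleic acid was extracted into hexane, separated from triolein and scintillation counted.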

The species entered for test [4] is Rattus norvegicus. Kind of test: Percent inhibition of adipocyte lipolysis in rat adipocyte assay was determined at 3 uM concentration. Type of test: functional. In a few lines:
(§4)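 Abdominal fat pads from male rats (200–250 g) in Krebs-bicarbonate buffer gassed 95:5 O2/CO2, collagenase-digested 1 h at 37 °C, washed twice. Lipolysis stimulated with epinephrine (3 µM) plus methylisobutylxanthine (10 µM); compounds added from 20 mM DMSO or water stock (final DMSO 1%). Incubated 1 h at 37 °C under O2/CO2, stopped on ice. Medium glycerol measured by glycerol dehydrogenase (NAD to NADH).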

The species named for test [5] is Rattus norvegicus. Description: Percent inhibition of adipocyte lipolysis in rat adipocyte assay was determined at 30 uM concentration. Type of test: functional. Put shortly: as §1
The species entered for test [6] is Canis lupus familiaris. Description: Percent inhibition of free fatty acid liberation at 100 uM was determined in Canine myocardial lipase assay. Put shortly: as §3
Test [7] is described as follows: as §2. Type of test: functional, tissue-based, Canis lupus familiaris, Myocardium.
For test [8], the species on record is Rattus norvegicus. Description: Percent inhibition of adipocyte lipolysis in rat adiposite assay was determined at 3 uM concentration. The format is functional. Put shortly:
as §4

The species named for test [9] is Rattus norvegicus. Description: Concentration required for inhibition of adipocyte lipolysis in rat adipocyte assay was determined at 200 uM concentration. The format is functional. Put shortly: (§5)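 Rat adipocytes were prepared by collagenase digestion of abdominal fat pads from male rats (200–250 g) in gassed Krebs-bicarbonate buffer. Lipolysis was driven by 3 µM epinephrine plus 10 µM methylisobutylxanthine. Compound was added from a 20 mM DMSO or water stock to a final 200 µM (1% DMSO), then incubated 1 h at 37 °C under 95:5 O2/CO2. Released glycerol was quantified with glycerol dehydrogenase.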

For test [10], the species on record is Rattus norvegicus. Description: Percent inhibition of adipocyte lipolysis in rat adipocyte assay was determined at 200 uM concentration. Type of test: functional. Put shortly: as §5
The species entered for test [11] is Rattus norvegicus. Kind of test: Percent inhibition of adipocyte lipolysis in rat adipocyte assay was determined at 3 uM. Type of test: functional. In a few lines: as §4
The species named for test [12] is Rattus norvegicus. Kind of test: Inhibitory concentration (IC50) of adipocyte lipolysis in rat adipocyte assay was determined.
The species named for test [13] is Rattus norvegicus. Kind of test: Percent inhibition of adipocyte lipolysis in rat adipocyte assay was determined at 100 uM. Type of test: functional. In a few lines:
as §1

The species named for test [14] is Rattus norvegicus. Kind of test: Concentration required for inhibition of adipocyte lipolysis in rat adipocyte assay was determined at 3 uM concentration. Type of test: functional. Put shortly: as §4
Test [15] is filed under the species Rattus norvegicus. Kind of test: Percent inhibition of adipocyte lipolysis in rat adipocyte assay was determined at 100 uM concentration. Type of test: functional. Put shortly: as §4

The values below come from ChEMBL document CHEMBL1123595, “Synthesis and antilipolytic activities of quinolyl carbanilates and related analogues” (J Med Chem, 1987).

For orientation: IC50 means the concentration that gives 50% inhibition. What is called inhibition is the relative decrease from the control value, in per cent. The Inhibition is the relative decrease from the control value, in per cent. A lower Inhibition goes with a response near the control.

With `COc1ccccc1OC(=O)Nc1cccc2cccnc12`, the figures for the IC50 (in the test filed under Rattus norvegicus [1]; in test [2]) were 30 µM and 20 µM, respectively.
Compound `COc1ccc(NC(=O)Oc2cccc3ccc(C)nc23)cc1` registered an IC50 in the test filed under Rattus norvegicus [1] of 0.2 µM. The inhibition in the test filed under Canis lupus familiaris [3] amounted to 68%.
On the same counts, the results for `C[C@@H](NC(=O)Oc1cccc2cccnc12)c1ccccc1` are 35 µM and 76%.
With `COc1ccccc1NC(=O)Oc1ccc2cccnc2c1`, the IC50 is 80 µM in the test listed under Rattus norvegicus [1] and 48 µM in test [2].
In turn, `Cc1ccc2cccc(OC(=O)Nc3ccc(Br)cc3)c2n1` had an inhibition at 3 µM in the test filed under Rattus norvegicus [4] of 5%. Also, the inhibition in the test filed under Canis lupus familiaris [3] was determined as 68%.
The compound `COc1ccc(NC(=O)Oc2ccc3ncccc3c2)cc1` yielded an inhibition at 30 µM in the test filed under Rattus norvegicus [5] of 8%. Further, the inhibition in the test filed under Canis lupus familiaris [6] came out at 64%.
For `COc1cccc(NC(=O)Oc2cccc3cccnc23)c1`, the IC50 in the test listed under Rattus norvegicus [1] is 7 µM; in test [7], 18 µM.
Compound `Cc1ccc(NC(=O)Oc2cccc3cccnc23)cc1` returned an Inhibition in the test filed under Rattus norvegicus [8] of 76%. Further, the inhibition in the test filed under Canis lupus familiaris [3] amounted to 63%.
In the test listed under Rattus norvegicus [4], `O=C(Nc1ccccc1)Oc1cccc2cccnc12` showed an inhibition at 3 µM of 28%. For the same compound, the inhibition in the test listed under Canis lupus familiaris [3] came out at 69%.
Consider `Cc1ccccc1NC(=O)Oc1ccc2cccnc2c1`, for which, in the test filed under Rattus norvegicus [9], the inhibition at 200 µM is 20%. Besides, the inhibition in the test filed under Canis lupus familiaris [3] turned out to be 45%.
`Cc1ccc2cccc(OC(=O)Nc3ccccc3)c2n1`: in the test filed under Rattus norvegicus [4], at 3 µM the inhibition was 29%. Moreover, the inhibition in the test listed under Canis lupus familiaris [3] worked out at 68%.
For the compound `O=C(NCCCCCCNC(=O)ON=C1CCCCC1)ON=C1CCCCC1`, the values for the IC50 (in the test listed under Rattus norvegicus [1]; in test [7]) were 1 µM and 4 µM, respectively.
As to `O=C(Nc1ccccc1Cl)Oc1cccc2cccnc12`, the inhibition in the test listed under Canis lupus familiaris [3] was determined as 1%.
Compound `CC(NC(=O)Oc1cccc2cccnc12)c1ccccc1` (centres undefined) returned an IC50 in the test filed under Rattus norvegicus [1] of 35 µM. Moreover, the inhibition in the test listed under Canis lupus familiaris [6] is 74%.
The compound `COc1ccc(C(=O)Oc2cccc3cccnc23)cc1` yielded an inhibition at 200 µM in the test listed under Rattus norvegicus [10] of 49%. For the same compound, the inhibition in the test listed under Canis lupus familiaris [3] is 13%.
In the test listed under Rattus norvegicus [8], `Cc1cccc(NC(=O)Oc2cccc3cccnc23)c1` came in with an Inhibition of 84%. The inhibition in the test listed under Canis lupus familiaris [3] amounted to 64%.
In the test filed under Rattus norvegicus [10], `COc1cccc(NC(=O)Oc2ccc3cccnc3c2)c1` showed an inhibition at 200 µM of 25%. The inhibition in the test listed under Canis lupus familiaris [6] stood at 52%.
Take `O=C(Nc1cccc(Cl)c1)Oc1cccc2cccnc12`: at 3 µM the inhibition in the test listed under Rattus norvegicus [11] was 5%. For the same compound, the inhibition in the test filed under Canis lupus familiaris [3] was 41%.
`COc1ccc(NC(=O)Oc2cccc3ocnc23)cc1`: the IC50 in the test listed under Rattus norvegicus [1] turned out to be 2.4 µM; in test [7], 7 µM.
With `COc1ccc(NC(=O)Oc2cccc3ncccc23)cc1`, in the test filed under Rattus norvegicus [5], testing at 30 µM gave an inhibition of 1%. Further, the inhibition in the test filed under Canis lupus familiaris [6] is 63%.
In turn, `O=C(Nc1ccc(Cl)cc1)Oc1cccc2cccnc12` displayed an inhibition at 3 µM in the test listed under Rattus norvegicus [4] of 52%. Moreover, the inhibition in the test filed under Canis lupus familiaris [3] is 58%.
Regarding `COc1ccccc1NC(=O)Oc1ccc2ncccc2c1`, the IC50 was 30 µM in the test filed under Rattus norvegicus [1] and 42 µM in [2].
Take `COc1ccc(NC(=O)Oc2cccc3cccnc23)cc1`: the 50% inhibitory concentration (IC50) in test [7] is 17 µM; in the test listed under Rattus norvegicus [12] it was 0.1 µM.
In the test filed under Rattus norvegicus [13], `COc1ccc(NC(=O)COc2cccc3cccnc23)cc1` gave an inhibition at 100 µM of 26%. The inhibition in the test filed under Canis lupus familiaris [6] came out at 7%.
`O=C(Nc1ccccc1)Oc1ccc(Cl)c2cccnc12` displayed an inhibition at 3 µM in the test listed under Rattus norvegicus [4] of 4%. In the test filed under Canis lupus familiaris [3], the inhibition stood at 69%.
As for `O=C(Nc1ccccc1Cl)Oc1ccc2cccnc2c1`, the inhibition in the test filed under Canis lupus familiaris [3] was determined as 6%.
Take `CCOC(=O)c1ccc(NC(=O)Oc2ccc3cccnc3c2)cc1`: the inhibition at 200 µM in the test filed under Rattus norvegicus [10] amounted to 18%. Further, in the test filed under Canis lupus familiaris [6], the inhibition amounted to 46%.
For the compound `O=C(Nc1cccc(C(F)(F)F)c1)Oc1cccc2cccnc12`, in the test filed under Rattus norvegicus [14], 3 µM produced 7% inhibition. For the same compound, the inhibition in the test listed under Canis lupus familiaris [3] was 56%.
`COc1ccc(CC(=O)Oc2cccc3cccnc23)cc1`: the inhibition at 100 µM in the test filed under Rattus norvegicus [15] turned out to be 74%. Further, the inhibition in the test filed under Canis lupus familiaris [3] amounted to 0%.
Consider `COc1ccc(NC(=O)Oc2cccc3cccnc23)c(OC)c1`, for which it took 200 nM to reach half-maximal inhibition in the test filed under Rattus norvegicus [14] (IC50). Besides, in the test filed under Canis lupus familiaris [3], the inhibition turned out to be 65%.
Turning to `COc1ccc(OC)c(NC(=O)Oc2cccc3cccnc23)c1`, the IC50 amounted to 10 µM in the test filed under Rattus norvegicus [1] and 48 µM in test [7].
`COc1ccccc1NC(=O)Oc1cccc2cccnc12`: the IC50 in the test filed under Rattus norvegicus [1] came out at 7 µM; in test [2] it was 40 µM.
On to `COc1ccc(OC(=O)Nc2cccc3cccnc23)cc1`, for which at 30 µM the inhibition in the test filed under Rattus norvegicus [5] was 3%. Besides, in the test listed under Canis lupus familiaris [6], the inhibition is 75%.
Regarding `O=C(Nc1ccccc1C(F)(F)F)Oc1ccc2cccnc2c1`, the inhibition in the test listed under Canis lupus familiaris [3] was found to be 12%.
With `O=C(Nc1ccccc1)Oc1c(Cl)cc(Cl)c2cccnc12`, the IC50 in [7] was determined as 56 µM. The inhibition at 200 µM in the test filed under Rattus norvegicus [10] came out at 28%.
As to `CCOC(=O)c1ccc(NC(=O)Oc2cccc3cccnc23)cc1`, the IC50 in test [2] is 200 µM. The inhibition at 200 µM in the test listed under Rattus norvegicus [10] worked out at 44%.
`COc1ccc(NC(=O)Oc2ccc3cccnc3c2)cc1` came in with an inhibition at 30 µM in the test listed under Rattus norvegicus [5] of 0%. In the test filed under Canis lupus familiaris [3], the inhibition worked out at 60%.
With `COc1ccccc1NC(=O)Nc1cccc2cccnc12`, in test [2], the IC50 came out at 73 µM. Moreover, the inhibition at 200 µM in the test filed under Rattus norvegicus [10] was determined as 4%.
On to `COc1ccc(CNC(=O)Oc2cccc3cccnc23)cc1`, for which half-maximal inhibition in the test filed under Rattus norvegicus [1] (IC50) required 5.8 µM. Further, in the test listed under Canis lupus familiaris [3], the inhibition stood at 72%.
In turn, `COc1ccc(CCNC(=O)Oc2cccc3cccnc23)cc1` displayed an inhibition at 100 µM in the test filed under Rattus norvegicus [15] of 98%. In the test filed under Canis lupus familiaris [3], the inhibition came out at 70%.
With `COc1ccc(NC(=O)Oc2ccc(S(=O)(=O)O)c3cccnc23)cc1`, in the test listed under Rattus norvegicus [10], testing at 200 µM gave an inhibition of 14%. The inhibition in the test listed under Canis lupus familiaris [3] is 83%.
In the test filed under Rattus norvegicus [4], `O=C(Nc1ccc(Br)cc1)Oc1cccc2cccnc12` showed an inhibition at 3 µM of 5%. Besides, the IC50 in [7] was determined as 80 µM.
For the compound `O=C(O)c1cccnc1` [NIACIN], the IC50 in test [2] was 13 µM.
Take `Cc1ccccc1NC(=O)Oc1cccc2cccnc12`: testing at 3 µM in the test listed under Rattus norvegicus [14] gave an inhibition of 40%. The inhibition in the test listed under Canis lupus familiaris [3] came out at 7%.
Consider `COc1ccc(CCNC(=O)Oc2ccc3cccnc3c2)cc1`, for which the inhibition at 100 µM in the test filed under Rattus norvegicus [15] was determined as 84%. Further, the inhibition in the test filed under Canis lupus familiaris [3] came to 97%.
As for `COc1ccccc1NC(=O)Oc1cccc2ncccc12`, in test [7], the IC50 worked out at 48 µM. In the test listed under Rattus norvegicus [10], the inhibition at 200 µM turned out to be 31%.
As to `Cc1cnc(C(=O)O)c[n+]1[O-]` [ACIPIMOX], the IC50 in [7] came out at 39 µM.
